# Paper PMC9044438 (Cell reports, 2022)
# System: HCT116 cells
# Experiment: RNA-seq of nuclear RNA from HCT116 cells electroporated with peptide
# Assay type: cell-based, human
# Details: 10 μM Nutlin-3a, 3 h, versus DMSO
# How it was run: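 HCT116 cells were trypsinized and electroporated with 0 or 10 μM peptide into antibiotic-free McCoy's 5A (serum-free in the second run). They then went to medium with 0.1% DMSO or 10 μM Nutlin-3a, plus 200 nM peptide in peptide wells, for 3 h at 37°C. Nuclei were isolated in 0.5% NP-40 lysis buffer, and nuclear RNA was TRIzol-extracted with extra phenol/chloroform cleanup.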
structure (smiles),measurement,value
COc1ccc(C2=N[C@@H](c3ccc(Cl)cc3)[C@@H](c3ccc(Cl)cc3)N2C(=O)N2CCNC(=O)C2)c(OC(C)C)c1 [Nutlin-3a],expression of p53 target genes,induced expression of p53 target genes
